Data: ChEMBL document CHEMBL1151688, “Antiobesity designed multiple ligands: Synthesis of pyrazole fatty acid amides and evaluation as hypophagic agents” (Bioorg Med Chem, 2008)
Activity calls are given as the source filed them. The calls are words filed in the database; no cut-off is given here.

Columns and labels:
[1] = molecular target: T1, Peroxisome proliferator-activated receptor alpha (Homo sapiens) (UniProt Q07869); experiment: Activation of human PPARalpha assessed as receptor-GST-TIF2 interaction by GST pull down assay
T1 sequence (whole entry): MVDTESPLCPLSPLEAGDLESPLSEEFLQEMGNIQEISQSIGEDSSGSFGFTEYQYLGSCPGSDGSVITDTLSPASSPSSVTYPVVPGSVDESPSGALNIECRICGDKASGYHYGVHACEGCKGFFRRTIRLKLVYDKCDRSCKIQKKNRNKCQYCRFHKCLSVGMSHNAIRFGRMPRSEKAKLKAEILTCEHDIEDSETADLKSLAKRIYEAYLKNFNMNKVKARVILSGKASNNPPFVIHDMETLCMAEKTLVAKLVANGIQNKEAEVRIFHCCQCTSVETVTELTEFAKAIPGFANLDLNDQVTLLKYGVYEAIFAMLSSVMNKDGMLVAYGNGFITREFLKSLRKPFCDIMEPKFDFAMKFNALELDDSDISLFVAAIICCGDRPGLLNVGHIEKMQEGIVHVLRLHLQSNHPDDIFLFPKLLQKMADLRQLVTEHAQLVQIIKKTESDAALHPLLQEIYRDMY

Mus musculus [2] = experiment: Inhibition of […]-induced hypothermia in mouse assessed as rectal temperature at 10 mg/kg ip after 15 mins; assay type: functional, organism-based; set-up: dose 10 mg/kg
How it was run: (§1)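 Male 129S1/SvImJ mice given compound ip together with WIN 2 mg/kg ip; rectal temperature taken by probe at 3 cm depth before and 15 min after injection; compared with WIN alone by Student's t-test.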

Mus musculus [3] = experiment: Effect on rectal temperature in mouse at 10 mg/kg, ip after 15 mins; assay type: functional, organism-based; set-up: dose 10 mg/kg
How it was run: (§2)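 Adult male 129S1/SvImJ mice (25–30 g); rectal temperature measured with a probe at 3 cm depth before dosing and 15 min after ip injection; tests run 9:00–15:00 h; mean ± SEM.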

[4] = molecular target: Peroxisome proliferator-activated receptor alpha (Homo sapiens) (UniProt Q07869); experiment: Agonist activity at human PPARalpha expressed in human MCF7 cells coexpressing TIF2 by luciferase reporter gene assay
Mus musculus [5] = experiment: Inhibition of […]-induced hypothermia in mouse assessed as rectal temperature at 3 mg/kg ip after 15 mins; assay type: functional, organism-based; set-up: dose 3 mg/kg; how it was run: as §1
Rattus norvegicus [6] = experiment: Inhibition of food intake in 24 hrs food-deprived Wistar rat assessed at 3 mg/kg, ip; assay type: functional, organism-based; set-up: dose 3 mg/kg
How it was run: (§3)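 Male Wistar rats (250–450 g), habituated to handling, food-deprived 24 h with water available; compound suspended in saline with Tween 80, given ip; 15 min later returned to home cage with weighed food; intake (g/kg) measured at 30, 60, 120 and 240 min; ≥8 rats per group, ANOVA vs vehicle.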

Rattus norvegicus [7] = experiment: Inhibition of food intake in 24 hrs food-deprived Wistar rat assessed at 0.3 mg/kg, ip; assay type: functional, organism-based; set-up: dose 0.3 mg/kg; how it was run: as §3
Mus musculus [8] = experiment: Inhibition of […]-induced decrease in locomotor activity in ip dosed mouse after 15 mins; assay type: functional, organism-based
Mus musculus [9] = experiment: Effect on rectal temperature in mouse at 3 mg/kg, ip after 15 mins; assay type: functional, organism-based; set-up: dose 3 mg/kg; how it was run: as §2

| Activity [1] | SMILES | Activity (Mus musculus [5]) | Activity (Rattus norvegicus [6]) | Activity (Rattus norvegicus [7]) | also measured |
| --- | --- | --- | --- | --- | --- |
| Active | CCCCCCCC/C=C\CCCCCCCCNC(=O)c1nn(-c2ccc(Cl)cc2Cl)c(-c2ccc(Cl)cc2)c1C | – | – | – | – |
| inactive | CCCCCCCCCCCCCCCCNC(=O)c1cc(-c2ccc(Cl)cc2)n(-c2ccc(Cl)cc2)n1 | – | – | – | Activity (Mus musculus [2]): inactive; Activity (Mus musculus [3]): inactive |
| Active | CCCCCCCC/C=C\CCCCCCCCNC(=O)c1cc(-c2ccc(Cl)cc2)n(-c2ccc(Cl)cc2Cl)n1 | – | – | – | – |
| inactive | CCCCCCCCCCCCCCCCNC(=O)c1cc(-c2ccc(Cl)cc2)n(-c2ccc(Cl)cc2Cl)n1 | – | – | – | – |
| – | Cc1c(C(=O)NN2CCCCC2)nn(-c2ccc(Cl)cc2Cl)c1-c1ccc(I)cc1 | – | – | – | Activity [4]: inactive |
| Active | CCCCCCCC/C=C\CCCCCCCCNC(=O)c1cc(-c2ccc(Cl)cc2)n(-c2ccc(Cl)cc2)n1 | Active | inactive | inactive | – |
| inactive | CCCCCCCCCCCCCCCCNC(=O)c1nn(-c2ccc(Cl)cc2Cl)c(-c2ccc(Cl)cc2)c1C | – | inactive | inactive | – |
| inactive | CCCCCCCCCCCCCCCCNC(=O)c1cc(-c2ccc(Cl)cc2)n(-c2ccccc2)n1 | inactive | – | – | Activity (Mus musculus [8]): Active; Activity (Mus musculus [9]): inactive |
| Active | CCCCCCCC/C=C\CCCCCCCCNC(=O)c1cc(-c2ccc(Cl)cc2)n(-c2ccccc2)n1 | inactive | Active | Active | Activity (Mus musculus [9]): inactive |
